The nature of series [1]: Drug metabolism in rat liver microsomes assessed as cytochrome P450-mediated 4-hydroxy-3-(3-oxo-1-phenyl-1-butenyl)-2H-1-benzopyran-2-one metabolite formation measured for 10 mins by LC-UV analysis. The class given is ADME. The method, boiled down: (§1)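 Time course with (S)-warfarin in uninduced rat liver microsomes (cytochrome P-450 1.0 nmol/mg protein; protein 2 mg/mL) at 37 °C and pH 7.4. NADPH-supported TES–MgCl2 incubation, with products quantified by LC. Single determination from a pool of five rats.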

Series [2] is described as follows: Drug metabolism in rat liver microsomes assessed as cytochrome P450-mediated 7-hydroxywarfarin metabolite formation measured after 10 mins by LC-UV analysis. The class given is ADME. The method, boiled down:
as §1

A short description of series [3]: Drug metabolism in rat liver microsomes assessed as cytochrome P450-mediated 6-hydroxywarfarin metabolite formation measured for 10 mins by LC-UV analysis. The class given is ADME. The method, boiled down: as §1
Series [4] can be described thus: Drug metabolism in rat liver microsomes assessed as cytochrome P450-mediated 4-hydroxy-3-(3-oxo-1-phenyl-1-butenyl)-2H-1-benzopyran-2-one metabolite formation measured after 10 mins by LC-UV analysis. Format: ADME. The method, boiled down: as §1
The nature of series [5]: Drug metabolism in phenobarbital-induced rat liver microsomes assessed as cytochrome P450-mediated 4-oxo-3-(3-oxo-1-phenylbut-1-enyl)-4H-chromen-2-olate metabolite formation at 3 umol measured under basic conditions by LC-UV analysis in presence of NADPH. Format: ADME. The method, boiled down:
(§2)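 Male Wistar rat liver microsomes, uninduced or phenobarbital-induced (100 mg/kg/day ip in saline for 3 days, harvested 24 h after the last dose). Per 4.0 mL of 0.01 M TES–0.002 M MgCl2, pH 7.4: (R)- or (S)-warfarin sodium 3.0 × 10^-6 mol, NADP 1.25 µmol, glucose 6-phosphate 62.1 µmol, 8.0 mg protein. Preincubated 1.0 min at 37 °C, started with yeast G6P dehydrogenase (5.0 units), stopped by filtration after 10 min. Products quantified by LC against external standards.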

Series [6] in a line: Drug metabolism in rat liver microsomes assessed as cytochrome P450-mediated 4-hydroxy-3-(3-oxo-1-phenyl-1-butenyl)-2H-1-benzopyran-2-one metabolite formation by LC-UV analysis in presence of carbon monoxide-oxygen mixture at ratio of 80:20. Format: ADME. The method, boiled down:
(§3)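 Same NADPH-supported microsomal incubation (warfarin 3.0 × 10^-6 mol, 8.0 mg protein, 4.0 mL TES–MgCl2, pH 7.4). Flasks were sealed with a septum and equilibrated under the stated gas atmosphere for 15 min on ice, then incubated at 37 °C. Products quantified by LC.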

Series [7] can be described thus: Drug metabolism in PCN-induced rat liver microsomes assessed as cytochrome P450-mediated 4-hydroxy-3-(3-oxo-1-phenyl-1-butenyl)-2H-1-benzopyran-2-one metabolite formation at 0.15 mmol measured per nmol of CYP450 by LC-UV analysis.
Series [8] in a line: Drug metabolism in rat liver microsomes assessed as cytochrome P450-mediated 4'-hydroxywarfarin metabolite formation by LC-UV analysis in presence of carbon monoxide-oxygen mixture at ratio of 80:20. The class given is ADME. The method, boiled down:
as §3

Series [9] in a line: Drug metabolism in phenobarbital-induced rat liver microsomes assessed as cytochrome P450-mediated 4-hydroxy-3-(3-oxo-1-phenyl-1-butenyl)-2H-1-benzopyran-2-one metabolite formation at 3 umol measured under acidic conditions by LC-UV analysis in presence of NADPH. The class given is ADME. A digest of the protocol:
as §2

A short description of series [10]: Drug metabolism in rat liver microsomes assessed as cytochrome P450-mediated 4'-hydroxywarfarin metabolite formation measured after 10 mins by LC-UV analysis. Format: ADME. A digest of the protocol:
as §1

Series [11] is described as follows: Drug metabolism in rat liver microsomes assessed as cytochrome P450-mediated 4-hydroxy-3-(3-oxo-1-phenyl-1-butenyl)-2H-1-benzopyran-2-one metabolite formation at 3 umol measured under acidic conditions by LC-UV analysis in presence of NADPH. Format: ADME. The method, boiled down:
as §2

Series [12] can be described thus: Drug metabolism in rat liver microsomes assessed as cytochrome P450-mediated 7-hydroxywarfarin metabolite formation by LC-UV analysis in presence of carbon monoxide-oxygen mixture at ratio of 80:20. The class given is ADME. A digest of the protocol:
as §3

Series [13] is described as follows: Drug metabolism in rat liver microsomes assessed as cytochrome P450-mediated 4-hydroxy-3-(3-oxo-1-phenyl-1-butenyl)-2H-1-benzopyran-2-one metabolite formation by LC-UV analysis in presence of nitrogen. The class given is ADME. A digest of the protocol: as §3
The nature of series [14]: Drug metabolism in rat liver microsomes assessed as cytochrome P450-mediated 6-hydroxywarfarin metabolite formation measured after 10 mins by LC-UV analysis. Format: ADME. The method, boiled down:
as §1

The nature of series [15]: Drug metabolism in rat liver microsomes assessed as cytochrome P450-mediated 6-hydroxywarfarin metabolite formation by LC-UV analysis in presence of carbon monoxide-oxygen mixture at ratio of 80:20. Format: ADME. The method, boiled down:
as §3

Series [16] in a line: Drug metabolism in rat liver microsomes assessed as cytochrome P450-mediated 4'-hydroxywarfarin metabolite formation measured for 10 mins by LC-UV analysis. The class given is ADME. The method, boiled down:
as §1

Series [17] is described as follows: Drug metabolism in rat liver microsomes assessed as cytochrome P450-mediated 7-hydroxywarfarin metabolite formation measured for 10 mins by LC-UV analysis. The class given is ADME. A digest of the protocol:
as §1

Series [18] can be described thus: Drug metabolism in rat liver microsomes assessed as cytochrome P450-mediated 4-oxo-3-(3-oxo-1-phenylbut-1-enyl)-4H-chromen-2-olate metabolite formation at 3 umol measured under basic conditions by LC-UV analysis in presence of NADPH. Format: ADME. The method, boiled down: as §2
Series [19] in a line: Activity at cytochrome P450 in rat liver microsomes treated with (R)-warfarin measured for 10 mins by LC-UV analysis. Format: ADME. The method, boiled down:
(§4)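 Male Wistar rat hepatic microsomes, 8.0 mg protein in 4.0 mL 0.01 M TES-0.002 M MgCl2, pH 7.4. Enantiopure warfarin sodium 1.0 mg (3.0 × 10^-6 mol) with an NADPH-generating system (NADP 1.25 μmol, glucose 6-phosphate 62.1 μmol). Preincubated 1.0 min at 37 °C, started with G6P dehydrogenase 5.0 units, stopped after 10 min by filtration. Metabolites separated and quantified by LC against external standards.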

The nature of series [20]: Activity at cytochrome P450 in rat liver microsomes treated with (S)-warfarin measured after 10 mins by LC-UV analysis. Format: ADME. The method, boiled down:
as §4

A short description of series [21]: Activity at cytochrome P450 in rat liver microsomes treated with (S)-warfarin measured for 10 mins by LC-UV analysis. The class given is ADME. The method, boiled down:
as §4

The nature of series [22]: Activity at cytochrome P450 in rat liver microsomes treated with (R)-warfarin measured after 10 mins by LC-UV analysis. The class given is ADME. A digest of the protocol:
as §4

The nature of series [23]: Drug metabolism in PCN-induced rat liver microsomes assessed as cytochrome P450-mediated 4-hydroxy-3-(3-oxo-1-phenyl-1-butenyl)-2H-1-benzopyran-2-one metabolite formation at 0.15 mmol measured per nmol of CYP450 under acidic conditions by LC-UV analysis in presence of cumene hydroperoxide. Format: ADME. The method, boiled down:
(§5)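 Liver microsomes from PCN-induced rats (100 mg/kg/day ip in corn oil for 3 days), 200 mL at 2.0 mg protein/mL in TES–MgCl2, pH 7.4, with (R)-warfarin sodium 1.5 × 10^-4 mol. Preincubated 5 min at 37 °C with shaking, started with cumene hydroperoxide 1.6 × 10^-4 mol, given a second equal addition at 10 min, stopped at 30 min on ice. Product isolated by preparative C18 LC.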

Series [24] is described as follows: Drug metabolism in phenobarbital-induced rat liver microsomes assessed as cytochrome P450-mediated 4-hydroxy-3-(3-oxo-1-phenyl-1-butenyl)-2H-1-benzopyran-2-one metabolite formation at 3 umol measured per nmol of CYP450 under acidic conditions by LC-UV analysis in presence of cumene hydroperoxide. Format: ADME. The method, boiled down:
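Phenobarbital-induced rat liver microsomes (100 mg/kg/day ip for 3 days) with 8.0 mg protein and warfarin sodium 3.0 × 10^-6 mol in 4.0 mL TES–MgCl2 buffer, pH 7.4, at 37 °C. No NADPH generating system; started with cumene hydroperoxide 3.3 × 10^-5 mol and stopped after 5 min. Products quantified by LC against external standards.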

Series [25] in a line: Drug metabolism in PCN-induced rat liver microsomes assessed as cytochrome P450-mediated 4-oxo-3-(3-oxo-1-phenylbut-1-enyl)-4H-chromen-2-olate metabolite formation at 0.15 mmol measured under basic conditions by LC-UV analysis in presence of cumene hydroperoxide. The class given is ADME. A digest of the protocol:
as §5

Series [26] in a line: Activity at cytochrome P450 in phenobarbital-induced rat liver microsomes treated with (S)-warfarin at 3 umol measured under basic conditions by LC-UV analysis in presence of NADPH. The class given is ADME. The method, boiled down:
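Phenobarbital induction: 100 mg/kg/day ip in saline for 3 days, microsomes isolated 24 h after the last dose. Incubation in 4.0 mL 0.01 M TES-0.002 M MgCl2, pH 7.4, with warfarin sodium 1.0 mg (3.0 × 10^-6 mol), NADP 1.25 μmol, glucose 6-phosphate 62.1 μmol and 8.0 mg microsomal protein. Preincubated 1.0 min at 37 °C, started with G6P dehydrogenase 5.0 units, stopped after 10 min by filtration. Metabolites quantified by LC against external standards.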

A short description of series [27]: Activity at cytochrome P450 in rat liver microsomes treated with (S)-warfarin at 3 umol measured under basic conditions by LC-UV analysis in presence of NADPH. Format: ADME. A digest of the protocol:
as §4

A short description of series [28]: Activity at cytochrome P450 in PCN-induced rat liver microsomes treated with (R)-warfarin at 0.15 mmol measured under basic conditions by LC-UV analysis in presence of cumene hydroperoxide. Format: ADME. A digest of the protocol: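 PCN-induced rat liver microsomes (PCN 100 mg/kg/day ip in corn oil for 3 days; killed 24 h after last dose): 200 mL of microsomes at 2.0 mg protein/mL in TES-MgCl2 buffer pH 7.4, with (R)-warfarin sodium 1.5 × 10^-4 mol. Shaken 5 min at 37 °C, then started with cumene hydroperoxide 1.6 × 10^-4 mol, re-added at 10 min, stopped at 30 min on ice. Product collected by preparative C18 LC.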

Four compounds from ChEMBL document CHEMBL3244411, “A new warfarin metabolite: structure and function” (J Med Chem, 1978) can be followed below.

Molecules are shown by their SMILES.

Consider `CC(=O)C[C@@H](c1ccccc1)c1c(O)c2ccccc2oc1=O`, for which the Drug metabolism result in series [1] is listed as “metabolite_detected”; in [2], “metabolite_detected”; in series [3], “metabolite_detected”; in series [4] it was “metabolite_notdetected”; in [5], “metabolite_detected”; in series [6], “metabolite_detected”. For the same compound, the Drug metabolism in series [7] is listed as 0.19 nmol/min; in series [8], “metabolite_detected”; in [9], “metabolite_detected”; in [10], “metabolite_detected”; in series [11], “metabolite_detected”; in series [12] it was “metabolite_detected”. In addition, the Drug metabolism result in series [13] is “metabolite_notdetected”; in series [14] it was “metabolite_detected”; in [15] it was “metabolite_detected”; in series [16], “metabolite_detected”; in series [17] it was “metabolite_detected”; in series [18], “metabolite_detected”.
On to `CC(=O)CC(c1ccc(O)cc1)c1c(O)oc2ccccc2c1=O` (stereo unspecified), for which the Drug metabolism entry in series [19], in [20], in series [21] and in series [22] was “metabolite_detected” in each case.
As to `CC(=O)C[C@H](c1ccccc1)c1c(O)c2ccccc2oc1=O`, the Drug metabolism result in series [1] is reported as “metabolite_detected”; in [2], “metabolite_detected”; in series [3], “metabolite_detected”; in series [4], “metabolite_notdetected”; in series [10], “metabolite_detected”; in [23], 0.423 nmol/min. Moreover, the Drug metabolism is 0.15 nmol/min in series [24]; “metabolite_detected” in series [14]; “metabolite_detected” in series [25]; “metabolite_detected” in series [16]; “metabolite_detected” in [17].
In the case of `CC(=O)/C=C(\c1ccccc1)c1c(O)oc2ccccc2c1=O`, the Drug metabolism entry in series [26], in series [27] and in series [28] was “metabolite_detected” each time.
